Results of several laboratories.
Each line is one published result; the experiments were not run side by side.
Target: Tyrosine-protein kinase Srms (SRMS, Homo sapiens, UniProt Q9H3Y6)

| SMILES | effect on | mode | technique | tested at | measurement | value |
| --- | --- | --- | --- | --- | --- | --- |
| O=C(Nc1ccc(Oc2ccc(F)cc2)cc1)N1CCc2ncccc2[C@H]1c1ccc(F)cc1 | cell-free assay | – | competition with immobilised ligand | 1 µM | remaining binding | 94% |
| O=C(Nc1cnn(-c2csc(C(=O)NC3COC3)c2)c1)Nc1c(F)cccc1Cl | enzyme activity | inhibitor | – | 5 µM | remaining activity | 105% |
| O=C1NC(=O)c2cc(Nc3ccc(F)cc3)c(Nc3ccc(F)cc3)cc21 | cell-free assay | – | – | 0.5 µM | remaining signal | 95.5% |
| COc1cc2ncnc(Nc3ccc(Oc4ccccc4)cc3C)c2cc1OC | enzyme activity | inhibitor | – | 1 µM | inhibition | 84% |
| Cc1cc(-n2nc(Cc3cc(F)cc(C(F)(F)F)c3)nc2C)ccc1C(N)=O | cell-free assay | – | competition with immobilised ligand | 1 µM | remaining binding | 98% |
| O=C1Nc2ccc(Cl)cc2C1=Cc1cc(Cl)c(O)c(Cl)c1 | cell-free assay | – | – | 0.5 µM | remaining signal | 86.3% |
| Cc1sc(C(=O)NC2COC2)cc1-n1cc(NC(=O)Nc2c(F)cccc2Cl)cn1 | enzyme activity | inhibitor | – | 10 µM | remaining activity | 104% |
| O=C(NC[C@@H]1[C@H]2CN(C(=O)OCc3cc(C(F)(F)F)cc(C(F)(F)F)c3)C[C@@H]12)c1ccc2[nH]nnc2c1 | cell-free assay | – | competition with immobilised ligand | 1 µM | remaining binding | 83% |
| Nc1ncnc2occ(-c3ccc(NC(=O)Nc4cc(C(F)(F)F)ccc4F)cc3)c12 | cell-free assay | inhibitor | – | 20 µM | remaining signal | 0.8% |
| FC(F)(F)c1ccc2c(c1)nc(-c1cccnc1)n2C1CC1 | cell-free assay | – | competition with immobilised ligand | 1 µM | remaining binding | 95% |
| CC(C)(C)c1nc2c(s1)c1nc(N)ncc1c1ccc(NS(=O)(=O)c3c(F)cccc3F)c(F)c12 | enzyme activity | inhibitor | radiometric | 1 µM | remaining activity | 70% |
| CC/C(=N\NC(=O)NCc1cccc(O)c1)c1ccc(O)c(C)c1O | enzyme activity | inhibitor | – | 0.1 µM | inhibition | 1.1% |
